Activity calls are given as the source filed them. The calls are words filed in the database; no cut-off is given here.
Columns and labels:
[1] = tested on: A549; test: Cytotoxicity against human A549 cells after 72 hrs by sulforhodamine B assay; type: functional, cell-based; conditions: for IC50: A549, 72 h
[2] = tested on: KB; test: Cytotoxicity against human KB cells after 72 hrs by sulforhodamine B assay; type: functional, cell-based
[3] = (§1) Cytotoxicity against human KBVIN cells after 72 hrs by sulforhodamine B assay; type: functional, cell-based
[4] = tested on: MCF7; test: Cytotoxicity against human MCF7 cells after 72 hrs by sulforhodamine B assay; type: functional, cell-based; conditions: for IC50: MCF7, 72 h
[5] = tested on: MDA-MB-231; test: Cytotoxicity against human MDA-MB-231 cells after 72 hrs by sulforhodamine B assay; type: functional, cell-based; conditions: for IC50: MDA-MB-231, 72 h
[6] = tested on: A549; test: Cytotoxicity against human A549 cells after 48 hrs by MTT assay; type: functional, cell-based; conditions: A549, 48 h
[7] = Hemolytic activity against New Zealand rabbit erythrocytes measured after 60 mins; type: ADME, cell-based, Oryctolagus cuniculus, Erythrocyte; conditions: read-out: HD50
Procedure, shortened: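 Nonheparinized rabbit blood; erythrocytes washed three times in PBS pH 7.4, 10% suspension; compounds from 10 mM DMSO stock diluted in PBS to 5-500 μM; 100 μL suspension plus 1 mL sample, 37 °C 60 min with periodic stirring; centrifuged, supernatant A540; distilled water = 100% hemolysis, PBS blank subtracted; triplicate; HD50 = concentration giving 50% maximal hemolysis.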

[8] = tested on: A549; test: Induction of apoptosis in human A549 cells assessed as late apoptotic cells at 4 uM after 24 hrs by Annexin-V-FITC/propidium iodide staining based flow cytometric method (reference value: 2.97%); type: functional
[9] = tested on: A549; test: Cell cycle arrest in human A549 cells assessed as accumulation at G1-phase at 8 uM after 24 hrs by propidium iodide staining based flow cytometric analysis (reference value: 46.6%); type: functional
[10] = tested on: A549; test: Induction of apoptosis in human A549 cells assessed as reduction in procaspase-3 level at 2 to 8 uM by Western blot analysis; type: functional, cell-based
Procedure, shortened: (§2)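 A549 cells exposed 24 h; lysed in Tris-Cl pH 6.8/4% SDS/glycerol/β-mercaptoethanol/PMSF/aprotinin buffer, cleared 12000g 15 min 4 °C, protein by BCA; 10-15% SDS-PAGE, PVDF transfer, primary antibodies overnight 4 °C, HRP secondaries, ECL detection; Lam A as loading control.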

[11] = tested on: A549; test: Induction of apoptosis in human A549 cells assessed as late apoptotic cells at 8 uM after 24 hrs by Annexin-V-FITC/propidium iodide staining based flow cytometric method (reference value: 2.97%); type: functional
[12] = tested on: A549; test: Induction of apoptosis in human A549 cells assessed as early apoptotic cells at 2 uM after 24 hrs by Annexin-V-FITC/propidium iodide staining based flow cytometric method (reference value: 1.43%); type: functional
[13] = tested on: A549; test: Induction of apoptosis in human A549 cells assessed as early apoptotic cells at 8 uM after 24 hrs by Annexin-V-FITC/propidium iodide staining based flow cytometric method (reference value: 1.43%); type: functional
[14] = organism: Homo sapiens; test: as §1; type: functional, cell-based
[15] = tested on: A549; test: Induction of apoptosis in human A549 cells assessed as early apoptotic cells at 4 uM after 24 hrs by Annexin-V-FITC/propidium iodide staining based flow cytometric method (reference value: 1.43%); type: functional
[16] = tested on: A549; test: Cell cycle arrest in human A549 cells assessed as accumulation at G1-phase at 2 uM after 24 hrs by propidium iodide staining based flow cytometric analysis (reference value: 46.6%); type: functional
[17] = tested on: A549; test: Induction of apoptosis in human A549 cells assessed as reduction in procaspase-8 level at 2 to 8 uM by Western blot analysis; type: functional, cell-based; procedure, shortened: as §2
[18] = tested on: A549; test: Cell cycle arrest in human A549 cells assessed as accumulation at G1-phase at 4 uM after 24 hrs by propidium iodide staining based flow cytometric analysis (reference value: 46.6%); type: functional
[19] = tested on: A549; test: Induction of apoptosis in human A549 cells assessed as late apoptotic cells at 2 uM after 24 hrs by Annexin-V-FITC/propidium iodide staining based flow cytometric method (reference value: 2.97%); type: functional
[20] = tested on: A549; test: Induction of apoptosis in human A549 cells assessed as reduction in procaspase-9 level at 2 to 8 uM by Western blot analysis; type: functional, cell-based; procedure, shortened: as §2
[21] = tested on: A549; test: Induction of apoptosis in human A549 cells assessed as increase in cleaved PARP level at 2 to 8 uM by Western blot analysis; type: functional, cell-based; procedure, shortened: as §2

SMILES | IC50 [1] | IC50 [2] | IC50 [3] | IC50 [4] | IC50 [5] | IC50 [6] | HC50 at 1 h [7] | further results
CC1(C)CC[C@]2(C(=O)NCCCCCC(=O)O)CC[C@]3(C)C(=CC[C@@H]4[C@@]5(C)CC[C@H](O)[C@@](C)(CO)[C@@H]5CC[C@]43C)[C@@H]2C1 | > 10 µM | > 10 µM | > 10 µM | > 10 µM | > 10 µM |  |  | 
C[C@@H]1O[C@@H](O[C@H]2[C@H](O[C@H]3CC[C@@]4(C)[C@@H](CC[C@]5(C)[C@@H]4C(=O)C=C4[C@@H]6CC(C)(C)CC[C@]6(C(=O)NCC(=O)O)CC[C@]45C)[C@]3(C)CO)OC[C@H](O[C@@H]3O[C@H](CO)[C@@H](O)[C@H](O)[C@H]3O)[C@@H]2O)[C@H](O)[C@H](O)[C@H]1O |  |  |  |  |  | > 10 µM |  | 
C[C@@H]1O[C@@H](O[C@H]2[C@H](O[C@H]3CC[C@@]4(C)[C@@H](CC[C@]5(C)[C@@H]4C[C@H](O)[C@]46OC(=O)[C@@]7(CCC(C)(C)C[C@H]74)CC[C@]65C)[C@]3(C)CO)OC[C@H](O[C@@H]3O[C@H](CO)[C@@H](O)[C@H](O)[C@H]3O)[C@@H]2O)[C@H](O)[C@H](O)[C@H]1O |  |  |  |  |  | > 10 µM | 308 µM | 
CC(=O)OC[C@@]1(C)[C@@H]2CC[C@]3(C)[C@H](CC=C4[C@@H]5CC(C)(C)CC[C@]5(C(=O)O)CC[C@]43C)[C@@]2(C)CC[C@@H]1OC(C)=O | 6.2 µM | 7.4 µM | 8.5 µM | > 10 µM | > 10 µM |  |  | 
CCOC(=O)CNC(=O)[C@]12CCC(C)(C)C[C@H]1C1=CC[C@@H]3[C@@]4(C)CC[C@H](OC(C)=O)[C@@](C)(COC(C)=O)[C@@H]4CC[C@@]3(C)[C@]1(C)CC2 | 4.6 µM | 4.2 µM | 4.9 µM | 7.7 µM | 5.5 µM |  |  | 
CCOC(=O)CCCCCNC(=O)[C@]12CCC(C)(C)C[C@H]1C1=CC[C@@H]3[C@@]4(C)CC[C@H](OC(C)=O)[C@@](C)(COC(C)=O)[C@@H]4CC[C@@]3(C)[C@]1(C)CC2 | 5.1 µM | 6.9 µM | > 10 µM | > 10 µM |  |  |  | 
CC1(C)CC[C@]2(C(=O)O)CC[C@]3(C)C(=CC[C@@H]4[C@@]5(C)CC[C@H](O)[C@@](C)(CO)[C@@H]5CC[C@]43C)[C@@H]2C1 [HEDERAGENIN] | > 10 µM | > 10 µM | > 10 µM | > 10 µM | > 10 µM |  |  | 
C[C@@H]1O[C@@H](O[C@H]2[C@H](O[C@H]3CC[C@@]4(C)[C@@H](CC[C@]5(C)[C@@H]4CC(=O)[C@@H]4[C@@H]6CC(C)(C)CC[C@]6(C(=O)O)CC[C@]45C)[C@]3(C)CO)OC[C@H](O[C@@H]3O[C@H](CO)[C@@H](O)[C@H](O)[C@H]3O)[C@@H]2O)[C@H](O)[C@H](O)[C@H]1O |  |  |  |  |  | > 10 µM | 73.1 µM | 
CC(=O)O[C@H]1C(=O)[C@@]2(C)[C@H]([C@H](OC(=O)c3ccccc3)[C@]3(O)C[C@H](OC(=O)[C@H](O)[C@@H](NC(=O)c4ccccc4)c4ccccc4)C(C)=C1C3(C)C)[C@]1(OC(C)=O)CO[C@@H]1C[C@@H]2O [PACLITAXEL] |  |  | 1.86 µM |  |  |  |  | 
CC1(C)CC[C@]2(C(=O)NCC(=O)O)CC[C@]3(C)C(=CC[C@@H]4[C@@]5(C)CC[C@H](O)[C@@](C)(CO)[C@@H]5CC[C@]43C)[C@@H]2C1 | > 10 µM | > 10 µM | > 10 µM | > 10 µM | > 10 µM |  |  | 
C[C@@H]1O[C@@H](O[C@H]2[C@H](O[C@H]3CC[C@@]4(C)[C@@H](CC[C@]5(C)[C@@H]4CC=C4[C@@H]6CC(C)(C)CC[C@]6(C(=O)O)CC[C@]45C)[C@]3(C)CO)OC[C@H](O[C@@H]3O[C@H](CO)[C@@H](O)[C@H](O)[C@H]3O)[C@@H]2O)[C@H](O)[C@H](O)[C@H]1O [HEDERACOLCHISIDE A] |  |  |  |  |  | 6 µM |  | 
C[C@@H]1O[C@@H](O[C@H]2[C@H](O[C@H]3CC[C@@]4(C)[C@@H](CC[C@]5(C)[C@@H]4C(=O)C=C4[C@@H]6CC(C)(C)CC[C@]6(C(=O)O)CC[C@]45C)[C@]3(C)CO)OC[C@H](O[C@@H]3O[C@H](CO)[C@@H](O)[C@H](O)[C@H]3O)[C@@H]2O)[C@H](O)[C@H](O)[C@H]1O |  |  |  |  |  | > 10 µM | 239 µM | 
C[C@@H]1O[C@@H](O[C@H]2[C@H](O[C@H]3CC[C@@]4(C)[C@@H](CC[C@]5(C)[C@@H]4CC(=O)[C@]46OC(=O)[C@@]7(CCC(C)(C)C[C@H]74)CC[C@@]56C)[C@]3(C)CO)OC[C@H](O[C@@H]3O[C@H](CO)[C@@H](O)[C@H](O)[C@H]3O)[C@@H]2O)[C@H](O)[C@H](O)[C@H]1O |  |  |  |  |  | > 10 µM | 290 µM | 
CCOC(=O)CCCNC(=O)[C@]12CCC(C)(C)C[C@H]1C1=CC[C@@H]3[C@@]4(C)CC[C@H](OC(C)=O)[C@@](C)(COC(C)=O)[C@@H]4CC[C@@]3(C)[C@]1(C)CC2 | 2.8 µM | 3.6 µM | 5.1 µM | 8.6 µM |  |  | > 500 µM | Activity [8]: 4.4%; Activity [1]: Dose-dependent effect; Activity [9]: 68.4%; Activity [10]: Active; Activity [11]: 4.87%; Activity [12]: 14.8%; Activity [13]: 30.3%; Activity [2]: Dose-dependent effect; Activity [14]: Dose-dependent effect; Activity [15]: 26.5%; Activity [4]: Dose-dependent effect; Activity [16]: 53.4%; Activity [17]: Active; Activity [18]: 61.1%; Activity [19]: 3.8%; Activity [20]: Active; Activity [21]: Active; Activity [5]: Dose-dependent effect
CC1(C)CC[C@]2(C(=O)NCCCC(=O)O)CC[C@]3(C)C(=CC[C@@H]4[C@@]5(C)CC[C@H](O)[C@@](C)(CO)[C@@H]5CC[C@]43C)[C@@H]2C1 | > 10 µM | > 10 µM | > 10 µM | > 10 µM | > 10 µM |  |  | 
